Measured values: ChEMBL document CHEMBL1125307, “Novel 1,2,4-oxadiazoles and 1,2,4-thiadiazoles as dual 5-lipoxygenase and cyclooxygenase inhibitors” (J Med Chem, 1992)
Active and inactive are the calls of the source. The rule behind the calls is not given here.

Tests used:
Rattus norvegicus [1] = test: Evaluated for the antiinflammatory activity by measuring the percentage inhibition of edema in the carrageenan foot-pad edema test at the dose of 10 mg/kg; type: functional
In short: (§1)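 Male Wistar rats dosed orally (0.5% HPMC/0.2% Tween 80 or Labrafils, 10 mL/kg) 1 h before subplantar injection of 0.10 mL 1% carrageenan into right hind paw under light anesthesia. Paw volume by mercury plethysmography at challenge and 5 h later; percent inhibition ± SEM versus vehicle group. Doses 10.0 and 30.0 mg/kg po, 7-14 rats per dose.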

Rattus norvegicus [2] = test: Evaluated for the antiinflammatory activity by measuring the percentage inhibition of edema in the carrageenan foot-pad edema test at the dose of 30 mg/kg; type: functional; in short: as §1
Rattus norvegicus [3] = test: Evaluated for the antiinflammatory activity by measuring the dose (po) which inhibited Mycobacterium induced foot-pad edema in rats; type: functional
[4] = biological target: T1, Polyunsaturated fatty acid 5-lipoxygenase (Rattus norvegicus, UniProt P12527); test: Evaluated in vitro for its inhibitory activity against 5-lipoxygenase
T1 sequence (P12527 whole entry): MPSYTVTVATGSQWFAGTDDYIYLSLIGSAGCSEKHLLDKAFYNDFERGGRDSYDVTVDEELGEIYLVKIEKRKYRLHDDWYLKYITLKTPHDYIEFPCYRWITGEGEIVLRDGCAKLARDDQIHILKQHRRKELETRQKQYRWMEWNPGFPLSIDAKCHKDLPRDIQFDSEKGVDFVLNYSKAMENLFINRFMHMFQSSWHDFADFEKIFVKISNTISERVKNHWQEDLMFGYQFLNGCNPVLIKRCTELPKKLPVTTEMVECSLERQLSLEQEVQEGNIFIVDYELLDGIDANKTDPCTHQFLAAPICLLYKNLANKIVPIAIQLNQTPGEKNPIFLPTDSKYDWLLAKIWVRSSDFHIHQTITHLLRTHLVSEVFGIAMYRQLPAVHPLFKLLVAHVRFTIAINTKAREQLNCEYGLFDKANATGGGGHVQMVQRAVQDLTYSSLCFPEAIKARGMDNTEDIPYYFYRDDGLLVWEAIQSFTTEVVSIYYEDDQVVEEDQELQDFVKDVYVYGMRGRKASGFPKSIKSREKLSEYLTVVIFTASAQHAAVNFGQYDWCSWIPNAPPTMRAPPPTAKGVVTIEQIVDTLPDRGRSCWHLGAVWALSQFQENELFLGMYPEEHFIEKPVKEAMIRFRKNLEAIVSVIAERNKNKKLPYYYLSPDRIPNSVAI

Rattus norvegicus [5] = test: Evaluated for the percent rats with ulcers at the dose of 200 mg/kg (number of animals used per group in the experiment are 10 ); type: functional
In short: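 Male outbred Wistar rats (100-250 g) fasted 24 h, given compound orally in 0.5% HPMC (2 mL/kg), then denied food and water 6 more h. Killed with CO2; stomachs opened along greater curvature and scored for ulcers. Percent of rats with ulcers per dose; up to 200 mg/kg po, 10 rats per dose.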

Cyclooxygenase = biological target: T2, Cyclooxygenase (Rattus norvegicus, UniProt P35355+Q63921); test: Evaluated in vitro for its inhibitory activity against Prostaglandin G/H synthase; type: protein assay
T2 sequence (P35355 whole entry): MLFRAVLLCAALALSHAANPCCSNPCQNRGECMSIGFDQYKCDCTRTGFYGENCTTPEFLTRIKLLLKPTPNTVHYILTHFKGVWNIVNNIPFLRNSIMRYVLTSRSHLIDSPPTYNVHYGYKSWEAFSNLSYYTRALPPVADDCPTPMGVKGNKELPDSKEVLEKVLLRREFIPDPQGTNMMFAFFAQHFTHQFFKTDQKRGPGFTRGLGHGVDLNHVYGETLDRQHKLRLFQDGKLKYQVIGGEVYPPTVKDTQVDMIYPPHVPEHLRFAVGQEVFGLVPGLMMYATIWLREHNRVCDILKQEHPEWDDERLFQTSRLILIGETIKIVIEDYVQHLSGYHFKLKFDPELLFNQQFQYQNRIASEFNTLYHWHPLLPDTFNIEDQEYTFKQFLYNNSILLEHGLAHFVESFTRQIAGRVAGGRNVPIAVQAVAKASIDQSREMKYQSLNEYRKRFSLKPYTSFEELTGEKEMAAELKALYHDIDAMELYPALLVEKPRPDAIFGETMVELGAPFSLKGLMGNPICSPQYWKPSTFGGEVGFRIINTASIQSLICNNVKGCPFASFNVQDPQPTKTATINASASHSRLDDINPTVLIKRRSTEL
T2 sequence (Q63921 whole entry): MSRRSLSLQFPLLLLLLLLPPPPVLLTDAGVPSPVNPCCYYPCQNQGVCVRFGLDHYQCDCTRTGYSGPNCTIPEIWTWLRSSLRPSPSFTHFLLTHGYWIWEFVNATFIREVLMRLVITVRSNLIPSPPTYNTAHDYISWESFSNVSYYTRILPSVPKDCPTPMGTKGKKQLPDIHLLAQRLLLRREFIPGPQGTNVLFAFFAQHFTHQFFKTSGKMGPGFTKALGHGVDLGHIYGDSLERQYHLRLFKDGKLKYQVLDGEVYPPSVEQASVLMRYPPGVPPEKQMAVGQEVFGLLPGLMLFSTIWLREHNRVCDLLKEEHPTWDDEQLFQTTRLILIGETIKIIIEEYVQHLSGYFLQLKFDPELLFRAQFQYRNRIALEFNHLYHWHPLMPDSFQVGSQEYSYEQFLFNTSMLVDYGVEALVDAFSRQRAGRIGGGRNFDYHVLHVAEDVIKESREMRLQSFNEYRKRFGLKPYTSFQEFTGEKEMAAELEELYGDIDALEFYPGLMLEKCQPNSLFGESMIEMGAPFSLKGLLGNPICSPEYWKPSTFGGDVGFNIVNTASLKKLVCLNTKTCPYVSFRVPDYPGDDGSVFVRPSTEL

Rattus norvegicus [6] = species: Rattus norvegicus; test: Ratio of IC50 against 5-LO to that of CO enzyme.
In short: (§2)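 In ionophore-stimulated RBL-1 cells (2×10^6/mL, PBS with 1.0 mM Ca, 10 min compound preincubation at room temperature, 5 μM A23187 for 7 min at 37 °C), supernatant LTB₄ (5-LO) and PGF₂α (CO) were each quantified by RIA over 0.10–10.0 μM. IC50s came from linear regression, and the ratio is the 5-LO IC50 over the CO IC50.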

[7] = biological target: T1, Polyunsaturated fatty acid 5-lipoxygenase; test: Evaluated in vitro for its inhibitory activity against 5-lipoxygenase; N=Inactive, <50% inhibition at 10 uM concentration
In short: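 RBL-1 cells grown in MEM + 12% FBS, washed in PBS pH 7.4, resuspended at 2×10^6 cells/mL in PBS with 1.0 mM calcium. Preincubated 10 min at room temperature with compound in DMSO, then stimulated with A23187 (5 μM) 7 min at 37 °C; stopped on ice. Supernatant LTB4 by radioimmunoassay.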

Rattus norvegicus [8] = test: Compound was evaluated for the antiinflammatory activity by measuring the dose (po) which inhibited Mycobacterium induced foot-pad edema in rats; N=Inactive, <30% inhibition at 10 mg/kg po; type: functional, organism-based; set-up: dose 10 mg/kg
Rattus norvegicus [9] = test: Compound was evaluated for the antiinflammatory activity by measuring the percentage inhibition of edema in the carrageenan foot-pad edema test at the dose of 30 mg/kg; N=Inactive, <25% inhibition; type: functional, organism-based; set-up: dose 30 mg/kg; in short: as §1
[10] = biological target: T3, Polyunsaturated fatty acid 5-lipoxygenase (Rattus norvegicus) (UniProt P12527); conditions: at 10 µM
T3 sequence (whole entry): T1 sequence (P12527 whole entry)

Rattus norvegicus [11] = species: Rattus norvegicus; test: Ratio of IC50 against 5-LO and COX; in short: as §2
[12] = biological target: T1, Polyunsaturated fatty acid 5-lipoxygenase; test: Inhibitory activity against 5-Lipoxygenase
In short: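 Rat basophilic leukemia RBL-1 cells were grown in suspension in MEM with 12% FBS, washed, and resuspended at 2×10^6 cells/mL in PBS pH 7.4 with 1.0 mM calcium. Compound in DMSO was preincubated 10 min at room temperature, then 5 μM A23187 was added for 7 min at 37 °C. LTB₄ in the supernatant was measured by RIA at 0.10–10.0 μM. IC50 was determined by linear regression.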

CC(C)(C)c1cc(-c2noc(N=C(N)N)n2)cc(C(C)(C)C)c1O.CS(=O)(=O)O
inhibition in vivo at 10 mg/kg (Rattus norvegicus [1]): 51.2%
inhibition in vivo at 30 mg/kg (Rattus norvegicus [2]): 71%
ID40 (Rattus norvegicus [3]): 3.1 mg/kg
IC50 [4]: 1700 nM
Activity (Rattus norvegicus [5]): 0%
IC50 (Cyclooxygenase): 670 nM
Ratio (Rattus norvegicus [6]): 2.5

CN(C)Cc1nc(-c2cc(C(C)(C)C)c(O)c(C(C)(C)C)c2)ns1.Cl
IC50 [7]: Inactive

CN(C)Cc1nc(-c2cc(C(C)(C)C)c(O)c(C(C)(C)C)c2)no1.Cl
IC50 [4]: 7700 nM
IC50 (Cyclooxygenase): 730 nM
Ratio (Rattus norvegicus [6]): 10.5

CN(C)Cc1noc(-c2cc(C(C)(C)C)c(O)c(C(C)(C)C)c2)n1.Cl
inhibition in vivo at 10 mg/kg (Rattus norvegicus [1]): 34.6%
inhibition in vivo at 30 mg/kg (Rattus norvegicus [2]): 50.3%
IC50 [4]: 6800 nM
IC50 (Cyclooxygenase): 450 nM
Ratio (Rattus norvegicus [6]): 15
ID40 (Rattus norvegicus [8]): inactive

CC(C)(C)c1cc(-c2nc(=S)o[nH]2)cc(C(C)(C)C)c1O
IC50 [4]: 3400 nM

Cc1noc(-c2cc(C(C)(C)C)c(O)c(C(C)(C)C)c2)n1
inhibition (Rattus norvegicus [9]): inactive
IC50 [4]: 3300 nM
IC50 (Cyclooxygenase): 460 nM
Ratio (Rattus norvegicus [6]): 7.2

Cc1nc(-c2cc(C(C)(C)C)c(O)c(C(C)(C)C)c2)no1
IC50 (Cyclooxygenase): 300 nM
Ratio (Rattus norvegicus [6]): 7.7

CC(C)(C)c1cc(-c2noc(N)n2)cc(C(C)(C)C)c1O
inhibition in vivo at 10 mg/kg (Rattus norvegicus [1]): 36%
inhibition in vivo at 30 mg/kg (Rattus norvegicus [2]): 39%
IC50 [4]: 2500 nM
IC50 (Cyclooxygenase): 3000 nM
Ratio (Rattus norvegicus [6]): 0.83

CC(C)(C)c1cc(-c2noc(S)n2)cc(C(C)(C)C)c1O
IC50 (Cyclooxygenase): 50 nM
Ratio (Rattus norvegicus [6]): 68

CC(C)(C)c1cc(-c2noc(O)n2)cc(C(C)(C)C)c1O
IC50 [7]: Inactive
IC50 (Cyclooxygenase): 4700 nM

CC(C)(C)c1cc(-c2nc(N)no2)cc(C(C)(C)C)c1O
inhibition in vivo at 10 mg/kg (Rattus norvegicus [1]): 43.6%
inhibition in vivo at 30 mg/kg (Rattus norvegicus [2]): 32.9%
IC50 [4]: 3600 nM
IC50 (Cyclooxygenase): 1900 nM
Ratio (Rattus norvegicus [6]): 1.9
ID40 (Rattus norvegicus [8]): inactive

CN(C)C(=N)Nc1nc(-c2cc(C(C)(C)C)c(O)c(C(C)(C)C)c2)ns1
inhibition [10]: 72%

CC(=N)Nc1nc(-c2cc(C(C)(C)C)c(O)c(C(C)(C)C)c2)ns1.Cl
IC50 [7]: Inactive

CC(C)(C)c1cc(-c2nc(NC=O)no2)cc(C(C)(C)C)c1O
IC50 [7]: Inactive
inhibition in vivo at 10 mg/kg (Rattus norvegicus [1]): 51.5%
inhibition in vivo at 30 mg/kg (Rattus norvegicus [2]): 54.3%
ID40 (Rattus norvegicus [8]): inactive

C/N=C(\N)Nc1nc(-c2cc(C(C)(C)C)c(O)c(C(C)(C)C)c2)ns1.Cl
inhibition in vivo at 10 mg/kg (Rattus norvegicus [1]): 18%
inhibition in vivo at 30 mg/kg (Rattus norvegicus [2]): 38.9%
ID40 (Rattus norvegicus [3]): 6 mg/kg
IC50 [4]: 370 nM
Activity (Rattus norvegicus [5]): 0%
IC50 (Cyclooxygenase): 4400 nM
Ratio (Rattus norvegicus [6]): 0.084

CCOC(=O)c1nc(-c2cc(C(C)(C)C)c(O)c(C(C)(C)C)c2)ns1
inhibition [10]: 91%

CC(C)(C)c1cc(-c2nsc(N)n2)cc(C(C)(C)C)c1O
IC50 [4]: 330 nM
IC50 (Cyclooxygenase): 2200 nM
Ratio (Rattus norvegicus [6]): 0.15

CC(=O)Nc1noc(-c2cc(C(C)(C)C)c(O)c(C(C)(C)C)c2)n1
inhibition (Rattus norvegicus [9]): inactive
IC50 [7]: Inactive

Cc1ccc(S(=O)(=O)c2nc(-c3cc(C(C)(C)C)c(O)c(C(C)(C)C)c3)ns2)cc1
IC50 [7]: Inactive

CC(C)(C)c1cc(-c2nsc(CN)n2)cc(C(C)(C)C)c1O.Cl
IC50 [4]: 2600 nM
IC50 (Cyclooxygenase): 87 nM
Ratio (Rattus norvegicus [6]): 30

CC(C)(C)c1cc(-c2nsc(N=C(N)N)n2)cc(C(C)(C)C)c1O.Cl
inhibition in vivo at 10 mg/kg (Rattus norvegicus [1]): 46.1%
inhibition in vivo at 30 mg/kg (Rattus norvegicus [2]): 61.3%
ID40 (Rattus norvegicus [3]): 5.1 mg/kg
IC50 [4]: 140 nM
Activity (Rattus norvegicus [5]): 0%
IC50 (Cyclooxygenase): 1600 nM
Ratio (Rattus norvegicus [6]): 0.088

CC(C)(C)c1cc(-c2nsc(NC#N)n2)cc(C(C)(C)C)c1O.C[N+](C)(C)CC[O-]
Ratio (Rattus norvegicus [11]): 173
IC50 [12]: 1900 nM
IC50 (Cyclooxygenase): 11 nM

CC(C)(C)c1cc(-c2nc(CN3CCCC3)no2)cc(C(C)(C)C)c1O
IC50 [7]: Inactive

CSC(=N)Nc1nc(-c2cc(C(C)(C)C)c(O)c(C(C)(C)C)c2)ns1.Cl
inhibition in vivo at 10 mg/kg (Rattus norvegicus [1]): 30.7%
inhibition in vivo at 30 mg/kg (Rattus norvegicus [2]): 41.4%
ID40 (Rattus norvegicus [3]): 7.3 mg/kg
IC50 [4]: 1200 nM
Activity (Rattus norvegicus [5]): 0%
IC50 (Cyclooxygenase): 170 nM
Ratio (Rattus norvegicus [6]): 7.1
